# Screens as filed in PubChem.
# A selection: hits, their analogues and other compounds. The true share with any hit is near 3.7%.
# OX1R antag-1: OX1R (HCRTR1) antagonists, primary screen, fluorescence, CHO/OX1R cells, Fluo-8 calcium, orexin A; Orexin/Hypocretin receptor type 1 (Homo sapiens), O43613; Fluo-8 calcium fluorescence; inhibition, % at 5 µM; actives 0.43% (n = 330,000);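 active = inhibition above its plate's threshold, mean inhibition of all tested compounds on the plate plus 3 SD, cut at about 37% in these data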;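 also: 0% = orexin A challenge wells and 100% = SB-334867-A antagonist wells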
# EP2 antag: human EP2 receptor antagonists, primary screen, TR-FRET cAMP, C6 glioma cells | Prostaglandin E2 receptor EP2 subtype (Homo sapiens), P43116 | C6 glioma cells expressing human EP2; cells stimulated with saturating PGE2 | inhibition, % at 25 µM | actives 0.52% (n = 260,000) | AID 1422, 2008;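 active = percent inhibition above 40 after rounding to a whole number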;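 also: rat C6 glioma host cells with rolipram phosphodiesterase inhibitor present; the protocol text gives 20 µM as final concentration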
# Target sequence (P43116 whole entry, looked up): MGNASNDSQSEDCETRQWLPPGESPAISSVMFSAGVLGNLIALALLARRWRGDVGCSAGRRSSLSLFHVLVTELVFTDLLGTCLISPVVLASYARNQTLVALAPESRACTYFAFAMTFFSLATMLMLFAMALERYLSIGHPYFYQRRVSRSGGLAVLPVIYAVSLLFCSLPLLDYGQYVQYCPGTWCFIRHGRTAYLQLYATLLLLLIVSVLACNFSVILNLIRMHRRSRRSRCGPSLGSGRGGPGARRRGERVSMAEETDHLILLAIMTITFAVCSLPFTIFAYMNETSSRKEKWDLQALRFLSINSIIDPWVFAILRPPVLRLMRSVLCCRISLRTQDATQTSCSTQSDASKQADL
# EP2 modulator: EP2 receptor modulators, cAMP readout, primary screen, cell-based, HTRF cAMP, PGE2 stimulation | Prostaglandin E2 receptor EP2 subtype (Homo sapiens), P43116 | EP2-expressing cells, cAMP HTRF FRET, PGE2 co-stimulation | induction, % at 25 µM | actives 0.83% (n = 260,000) | AID 940, 2007;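 active = compounds whose cAMP rise, as percent of the full-agonist control response, exceeds 60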;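 also: rat C6 glioma line stably carrying human EP2 under a CMV promoter; the protocol text gives 20 µM as final concentration; 100% = response of wells given 1 µM PGE2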
# CHO parental Ca: ATP-evoked calcium signal inhibitors, parental CHO, primary screen, counter-screen for OX1R antagonist project, cell-based, fluorescence, Fluo-8 calcium dye | parental CHO-K1, ATP-induced calcium, Fluo-8 fluorescence | inhibition, % at 5.6 µM | AID 463079, 2010 | actives 0.63% (n = 330,000);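 active = inhibition above that plate's mean sample inhibition plus 3 SD, cut at about 26% in these data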;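 also: 0% = ATP-challenged DMSO wells and 100% = DMSO wells without ATP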
#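 Assay system – parental CHO cells · Reagent – ATP stimulus · Detection – intracellular calcium via Fluo-8 no-wash fluorescent dye · Evaluation – percent inhibition of ATP-evoked calcium rise, normalized to controls · Controls – ATP wells versus no-ATP DMSO wells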
# GPR7 antagonist: GPR7 receptor antagonists, primary screen, cell-based, fluorescence, single concentration | Neuropeptides B/W receptor type 1 (Homo sapiens), P48145 | GPR7-expressing cells, fluorescence antagonist assay | inhibition, % at 4.4 µM | actives 1.1% (n = 290,000); in the data active = inhibition above about 16%, passing the limit was not always enough;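 also: cells stimulated with the agonist NPW; 0% = agonist with vehicle and 100% = vehicle without agonist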
# OX1R antag-2: antagonists of human orexin 1 receptor (OX1R); OX1R-expressing cells, FRET antagonist read-out; actives 1.8% (n = 330,000); inhibition, % at 6.6 µM; Orexin/Hypocretin receptor type 1 (Homo sapiens), O43613; in the data active = inhibition mostly above about 38%, no sharp cut-off; inactive = mostly below about 40%;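 also: 0% = agonist challenge alone and 100% = reference antagonist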
# An asterisk follows results filed as active; / = no result shown.
SMILES,OX1R antag-1,EP2 antag,EP2 modulator,CHO parental Ca,GPR7 antagonist,OX1R antag-2
Cc1ccc(C(C(=O)NCc2ccccc2)N(Cc2cccs2)C(=O)c2ccc3c(c2)OCCO3)cc1 (centres undefined),13,2,-1,6,-14,58*
COc1ccc(-c2csc(NC(=O)CN3C(=O)C4CCCCC4C3=O)n2)cc1OC (centres undefined),-16,/,/,-2,-9,14
CCC(CC)c1nnc(NC(=O)COc2ccc3c(c2)OCO3)s1,-14,/,/,-14,7,7
COC(=O)c1cccc(NC(=O)Nc2ccc(Cl)c(Cl)c2)c1,67*,16,-23,23,24,69*
COc1ccc(C/C(N)=N/OC(=O)C(c2ccccc2)c2ccccc2)cc1OC,54*,6,13,-9,-12,21
O=c1c2ccccc2nc(-c2cccs2)n1-c1cccc2ccccc12,-26,10,62*,-9,-1,2
CCOC(=O)c1csc(N/N=C2\CCCc3ccccc32)n1,-14,/,/,-18,2,6
Cc1cccc(CN2CCC(C(=O)Nc3cccc(-c4cscn4)c3)CC2)n1,-18,/,/,-23,-4,2
COc1ccc2nc(NC(=O)Nc3ccccc3OC)sc2c1,14,/,/,-12,23,66*
O=C(C1CC1)N(CCN(Cc1ccccc1)C(=O)C1CC1)Cc1ccccc1,-30,/,17,-37,43*,11
COc1ccc(NC(=O)CSc2nnc(-c3ccccc3)n2Cc2ccco2)cc1OC,-11,8,15,-26,-4,38*
CC(=O)c1sc2nc(C)c3c(c2c1N)CCCC3,-32,5,-13,-18,-13,50*
O=C(c1ccc(NS(=O)(=O)c2ccccc2)cc1)N1CCCC1,-15,7,16,-5,-11,11
CC1CCCCN1CCNCc1nc(-c2ccc(C(F)(F)F)cc2)no1 (centres undefined),/,5,-61,/,/,/
COc1cccc(C(=O)OCc2ccccc2C#N)c1O,-23,2,6,-5,7,14
O=C(Nc1nc(C2C3CC4CC(C3)CC2C4)cs1)c1cc2cc([N+](=O)[O-])ccc2oc1=O (centres undefined),-21,/,2,-4,-3,9
CC1=Nc2ccccc2/C1=C\c1sc(Nc2ccc(C)cc2)nc1O,-5,9,-83,-25,19*,25
OCCN1CCN(C2Cc3cc(Cl)ccc3Sc3ccc(Cl)cc32)CC1 (centres undefined) (tested in a mixture with another compound),6,/,33,18,-9,-2
CC1Cc2ccccc2N1C(=O)CSc1nnc(Cc2ccccc2)n1C (centres undefined),/,10,-57,/,/,/
O=[N+]([O-])c1ccc(-c2nnc(CNC3CCCC3)o2)cc1,-17,8,-9,-7,-4,63*
O=[N+]([O-])c1cccc(-c2nnc3cccc(Cl)n23)c1,-22,/,/,-1,5,17
CCCNC(=S)N1CCN(c2nc(-c3ccc(C)cc3)cs2)CC1,1,/,/,53*,-10,32
Nc1nc(-c2ccc3ccccc3c2)cc(-c2cc(-c3ccc4ccccc4c3)nc(N)n2)n1,/,51*,6,/,/,/
Cc1c2cnn(CC(=O)Nc3c(F)c(F)cc(F)c3F)c(=O)c2c(C)n1Cc1ccccc1F,-7,7,13,-1,7,26
COc1cccc(CC(=O)Nc2nc3c(s2)C(=O)CC(C)(C)C3)c1,-17,13,-23,-23,-5,22
SMILES,OX1R antag-1,EP2 antag,EP2 modulator,CHO parental Ca,GPR7 antagonist,OX1R antag-2
Cn1nc(-c2ccccc2)nc1-c1ccccc1,-30,/,/,-11,/,18
CCOc1ccc(/C=C2\CCCc3c2nc2ccccc2c3C(=O)O)cc1OC,30,/,/,30*,7,82*
CCc1cc[n+](-c2nc3ccccc3nc2C(=C=[N-])C#N)cc1,-14,5,-10,-2,0,74*
Cc1cccc(Nc2nc(NCc3ccco3)nc(N)c2[N+](=O)[O-])c1,-44,14,33,-8,-21,17
O=C(O)c1ccccc1C(=O)c1ccc(N2CCCC2)c([N+](=O)[O-])c1,-25,10,11,-1,-10,21
O=C(NN=Cc1ccc(F)cc1)c1ccccc1NS(=O)(=O)c1cccs1,-6,/,/,-6,/,25*
N#Cc1cnn(-c2ccccc2)c1NC(=O)c1ccccc1F,-15,/,/,-14,/,11
Fc1ccccc1C1c2[nH]c3ccccc3c2CCN1Cc1ccoc1 (centres undefined),-30,8,64*,-20,-11,15
COc1ccc(N2CCN(Cc3nc(Cc4cccc(F)c4)no3)C(C)C2)cc1 (centres undefined),-12,-1,-33,-9,-13,16
CSc1n[nH]c(NC(=O)c2c(-c3c(Cl)cccc3Cl)noc2C)n1,-5,9,47,-7,-13,38
O=S(=O)(c1ccc(OCC(O)CN2CCN(c3ccccc3O)CC2)cc1)N1CCOCC1 (centres undefined),-27,17,-31,-20,-11,8
CC1CN(C(=O)COC(=O)CSc2ccc(C(N)=O)cc2[N+](=O)[O-])CC(C)O1 (centres undefined),-3,/,/,-17,/,73*
COc1ccc(Cn2nc(C)cc2C)cc1OC,-9,4,6,99*,-9,17
CCn1c2ccccc2c2nnc(SCCN3CCCCC3)nc21,-36,/,/,-11,-18,20
Cc1ccc2nc(-c3ccc(NC(=O)c4ccc(N)cc4)c(S(=O)(=O)O)c3)sc2c1,/,46*,-12,/,/,/
CC(=O)OCCn1c(=O)c2cc3c(=O)n(CCOC(C)=O)c(=O)c3cc2c1=O,-7,12,9,2,-1,68*
O=C(N/N=C/c1ccc2nccnc2c1)c1ccncc1,-5,5,-13,-7,8,55*
CC1CC(=O)N(CC(=O)Nc2ccc(F)cc2F)c2ccccc2S1(=O)=O (centres undefined),-3,/,/,-10,-4,11
COc1ccc(C2/C=C\CN(S(=O)(=O)c3ccc(C)cc3)CC(=O)N2Cc2cccc(F)c2)cc1 (centres undefined),44,/,/,-14,/,50*
CCN(CC)C(=O)Cn1c(C)c(/C=C/c2cc[n+](C)cc2)c2ccccc21,-1,/,/,-16,-3,72*
